What is called Km is the concentration of substrate that gives half-maximal velocity. A word on the kcat: it is the maximal rate divided by the concentration of active sites.

Test [1] has as its system Enterovirus C. Put plainly: Antiviral activity against poliovirus infected HeLa S3 cells assessed as plaque formation at 0.5 mM relative to control. The class given is functional. Put shortly: (§1)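 HeLa S3 cells (DMEM/F-12, 2% dialyzed FBS) were pretreated with nucleoside for 1 h at 37 °C in 1% DMSO final. Cells were infected with poliovirus (1 × 10⁶ PFU in PBS) for 15 min at 23 °C, then kept 6 h at 37 °C with nucleoside. Cell-associated virus was released by three freeze–thaw cycles and titred by plaque assay on HeLa S3 (1% low-melting agarose overlay, 2 days, crystal violet). Titre is given as % of untreated control.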

The subject of test [2] is Enterovirus C. Kind of test: Incorporation of Poliovirus RNA dependent RNA polymerase into sym/sub-C primer. The method, boiled down:
(§2)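 NTP was 10–250 µM; reactions ran 2 min at 30 °C and were quenched with EDTA. Products were resolved by 20% denaturing PAGE. Initial rates came from the elongated fraction, and kcat and KM from Lineweaver–Burk plots (mean ± SD, n = 3).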

The subject of test [3] is Enterovirus C. Kind of test: Antiviral activity against poliovirus infected HeLa S3 cells assessed as plaque formation at 2 mM. Type of test: functional. The method, boiled down:
as §1

The test system of test [4] is Enterovirus C. Put plainly: Incorporation of Poliovirus RNA dependent RNA polymerase into sym/sub-U primer. The method, boiled down:
as §2

For test [5], the system named is Enterovirus C. Put plainly: Ratio of kcat/Km of Poliovirus RNA dependent RNA polymerase incorporation into sym/sub-C primer relative to control. Further details: unit not given here.
The test system of test [6] is Enterovirus C. Put plainly: Ratio of kcat/Km of Poliovirus RNA dependent RNA polymerase incorporation into sym/sub-U primer. Further details: unit not given here.

Regarding `NC(=O)c1nn([C@@H]2O[C@H](CO)[C@@H](O)[C@H]2O)cc1C#Cc1ccccc1`, the Activity in the test with Enterovirus C [1] turned out to be 122%.
Consider `Nc1ncnc2c1ncn2[C@@H]1O[C@H](COP(=O)(O)OP(=O)(O)OP(=O)(O)O)[C@@H](O)[C@H]1O`, for which, in the test on Enterovirus C [2], the Km amounted to 110 µM and the kcat is 0.82 10^-4/s.
Turning to `NC(=O)c1ncn([C@@H]2O[C@H](CO)[C@@H](O)[C@H]2O)n1` [RIBAVIRIN], the Activity amounted to 40% with Enterovirus C [1] and 4% with Enterovirus C [3].
Consider `CC#Cc1cn([C@@H]2O[C@H](CO)[C@@H](O)[C@H]2O)nc1C(N)=O`, for which the Activity was found to be 94% with Enterovirus C [1] and 57% in the test on Enterovirus C [3].
Turning to `Nc1nc2c(ncn2[C@@H]2O[C@H](COP(=O)(O)OP(=O)(O)OP(=O)(O)O)[C@@H](O)[C@H]2O)c(=O)[nH]1`, in the test on Enterovirus C [4], the Km came out at 56 µM and the kcat was 5 10^-4/s.
With `CC#Cc1cn([C@@H]2O[C@H](COP(=O)(O)OP(=O)(O)OP(=O)(O)O)[C@@H](O)[C@H]2O)nc1C(N)=O`, the Km in the test on Enterovirus C [2] is 51 µM; in the test on Enterovirus C [4], 35 µM. In addition, the values for the kcat in the test with Enterovirus C [2] and with Enterovirus C [4] were 1.3 10^-4/s and 3.1 10^-4/s, respectively. For the same compound, the kcat/Km in the test on Enterovirus C [5] came to 2.6; in the test on Enterovirus C [6], 9.1.
`NC(=O)c1nn([C@@H]2O[C@H](COP(=O)(O)OP(=O)(O)OP(=O)(O)O)[C@@H](O)[C@H]2O)cc1I`: the Km was 40 µM with Enterovirus C [2] and 24 µM with Enterovirus C [4]. Also, the kcat was 1.8 10^-4/s in the test on Enterovirus C [2] and 4.7 10^-4/s in the test with Enterovirus C [4]. The values for the kcat/Km in the test with Enterovirus C [5] and in the test with Enterovirus C [6] were 4.4 and 20, respectively.
On to `NC(=O)c1ncn([C@@H]2O[C@H](COP(=O)(O)OP(=O)(O)OP(=O)(O)O)[C@@H](O)[C@H]2O)n1`, for which the results for the Km with Enterovirus C [2] and in the test on Enterovirus C [4] were 69 µM and 34 µM, respectively. Moreover, the kcat with Enterovirus C [2] was 5.8 10^-4/s; in the test with Enterovirus C [4], 3.7 10^-4/s.
Turning to `NC(=O)c1nn([C@@H]2O[C@H](CO)[C@@H](O)[C@H]2O)cc1I`, the Activity with Enterovirus C [1] is given as 76%; with Enterovirus C [3] it was 68%.

Values taken from ChEMBL document CHEMBL1140696, “Effects of introduction of hydrophobic group on ribavirin base on mutation induction and anti-RNA viral activity” (2008).
